Laboratory results published in ChEMBL document CHEMBL3792291, “Design, synthesis, biological evaluation and docking studies of novel 2-substituted-4-morpholino-7,8-dihydro-5H-thiopyrano[4,3-d]pyrimidine derivatives as dual PI3Kα/mTOR inhibitors” (Eur J Med Chem, 2016).

Columns and labels:
A549 = experiment: Cytotoxicity against human A549 cells assessed as reduction in cell viability after 72 hrs by MTT assay; assay type: functional, cell-based; conditions: A549, 72 h
MCF7 = experiment: Cytotoxicity against human MCF7 cells assessed as reduction in cell viability after 72 hrs by MTT assay; assay type: functional, cell-based; conditions: MCF7, 72 h
[1] = Cytotoxicity against human PC3 cells assessed as reduction in cell viability after 72 hrs by MTT assay; assay type: functional, cell-based; conditions: PC-3, 72 h
Summary of the method: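 Cells grown in MEM with 10% FBS. About 4×10³ cells per well, seeded and held 24 h at 37 °C in 5% CO₂. Compounds added at the indicated final concentrations for 72 h. MTT then given for 4 h at 37 °C and formazan dissolved in DMSO. Absorbance read at 492 nm with 630 nm as reference.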

[2] = target: Hepatocyte growth factor receptor (Homo sapiens, UniProt P08581)
Sequence of Hepatocyte growth factor receptor (P08581 whole entry, canonical isoform): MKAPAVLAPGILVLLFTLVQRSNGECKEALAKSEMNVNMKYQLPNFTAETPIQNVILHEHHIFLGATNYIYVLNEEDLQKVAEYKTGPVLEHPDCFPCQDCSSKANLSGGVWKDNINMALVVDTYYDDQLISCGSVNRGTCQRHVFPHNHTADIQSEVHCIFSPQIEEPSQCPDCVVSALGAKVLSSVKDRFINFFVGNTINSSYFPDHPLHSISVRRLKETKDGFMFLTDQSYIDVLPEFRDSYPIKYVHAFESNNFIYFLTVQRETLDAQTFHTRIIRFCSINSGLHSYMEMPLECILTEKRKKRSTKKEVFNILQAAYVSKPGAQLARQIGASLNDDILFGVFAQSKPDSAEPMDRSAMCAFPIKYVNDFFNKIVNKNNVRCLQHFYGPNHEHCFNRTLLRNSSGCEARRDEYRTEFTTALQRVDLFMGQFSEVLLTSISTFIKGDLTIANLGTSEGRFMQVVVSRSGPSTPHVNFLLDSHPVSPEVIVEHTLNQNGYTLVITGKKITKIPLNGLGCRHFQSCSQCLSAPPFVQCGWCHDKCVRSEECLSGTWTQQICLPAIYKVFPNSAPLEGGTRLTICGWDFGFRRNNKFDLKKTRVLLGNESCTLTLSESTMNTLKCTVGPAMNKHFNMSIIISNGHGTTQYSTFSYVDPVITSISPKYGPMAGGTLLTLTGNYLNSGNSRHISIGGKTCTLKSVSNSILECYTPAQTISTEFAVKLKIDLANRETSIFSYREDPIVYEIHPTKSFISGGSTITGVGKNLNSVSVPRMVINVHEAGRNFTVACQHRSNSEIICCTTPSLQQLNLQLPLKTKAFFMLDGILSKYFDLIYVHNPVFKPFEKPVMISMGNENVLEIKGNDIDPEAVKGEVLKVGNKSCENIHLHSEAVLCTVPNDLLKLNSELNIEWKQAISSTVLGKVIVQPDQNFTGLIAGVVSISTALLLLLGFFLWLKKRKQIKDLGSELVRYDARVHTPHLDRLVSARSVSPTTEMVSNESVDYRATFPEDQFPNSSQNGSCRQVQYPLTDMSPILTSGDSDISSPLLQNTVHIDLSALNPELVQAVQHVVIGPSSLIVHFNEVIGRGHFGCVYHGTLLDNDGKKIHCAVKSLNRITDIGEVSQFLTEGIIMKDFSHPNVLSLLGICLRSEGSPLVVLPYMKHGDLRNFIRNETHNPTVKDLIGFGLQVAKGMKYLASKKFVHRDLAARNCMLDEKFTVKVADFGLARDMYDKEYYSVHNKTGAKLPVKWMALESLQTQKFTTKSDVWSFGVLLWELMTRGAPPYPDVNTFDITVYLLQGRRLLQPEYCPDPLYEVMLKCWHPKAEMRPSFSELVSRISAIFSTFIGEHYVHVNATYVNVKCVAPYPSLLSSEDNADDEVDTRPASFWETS

[3] = target: Phosphatidylinositol 4,5-bisphosphate 3-kinase catalytic subunit alpha isoform (Homo sapiens, UniProt P42336); experiment: Inhibition of PI3Kalpha (unknown origin) using phosphatidylinositol as substrate incubated for 60 mins by Kinase-Glo luminescent kinase assay
Sequence of Phosphatidylinositol 4,5-bisphosphate 3-kinase catalytic subunit alpha isoform (P42336 whole entry, canonical isoform): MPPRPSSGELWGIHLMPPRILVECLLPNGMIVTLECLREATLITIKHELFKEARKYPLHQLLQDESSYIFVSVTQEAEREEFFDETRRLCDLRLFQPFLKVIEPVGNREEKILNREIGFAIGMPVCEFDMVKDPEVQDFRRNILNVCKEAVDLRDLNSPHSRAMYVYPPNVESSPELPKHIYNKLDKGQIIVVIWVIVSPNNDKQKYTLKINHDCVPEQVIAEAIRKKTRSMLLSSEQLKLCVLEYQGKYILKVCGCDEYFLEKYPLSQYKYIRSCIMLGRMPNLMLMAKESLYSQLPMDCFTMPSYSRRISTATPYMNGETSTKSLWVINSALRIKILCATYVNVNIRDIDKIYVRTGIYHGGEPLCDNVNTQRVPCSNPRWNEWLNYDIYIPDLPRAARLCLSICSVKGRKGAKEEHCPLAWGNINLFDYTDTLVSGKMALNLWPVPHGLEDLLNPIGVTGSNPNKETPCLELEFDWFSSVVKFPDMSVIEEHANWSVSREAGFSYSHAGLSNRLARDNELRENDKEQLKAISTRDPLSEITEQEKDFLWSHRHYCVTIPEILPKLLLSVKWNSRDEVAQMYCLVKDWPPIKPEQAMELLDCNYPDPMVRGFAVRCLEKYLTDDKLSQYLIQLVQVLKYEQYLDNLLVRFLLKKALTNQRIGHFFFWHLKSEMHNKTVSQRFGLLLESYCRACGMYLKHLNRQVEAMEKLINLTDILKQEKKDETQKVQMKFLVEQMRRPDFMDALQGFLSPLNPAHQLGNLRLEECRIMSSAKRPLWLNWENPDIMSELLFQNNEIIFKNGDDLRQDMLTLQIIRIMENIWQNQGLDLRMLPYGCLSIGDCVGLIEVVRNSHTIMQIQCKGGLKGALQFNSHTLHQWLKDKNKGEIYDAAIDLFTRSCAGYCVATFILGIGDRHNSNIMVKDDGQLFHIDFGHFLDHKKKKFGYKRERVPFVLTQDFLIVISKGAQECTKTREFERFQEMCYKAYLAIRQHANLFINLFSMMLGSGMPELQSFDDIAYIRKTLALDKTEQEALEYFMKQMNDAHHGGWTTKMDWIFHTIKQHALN

[4] = target: Serine/threonine-protein kinase mTOR (Homo sapiens, UniProt P42345); experiment: Inhibition of mTOR (unknown origin) using ULight-4E-BP1 peptide substrate incubated for 1 hr by TR-FRET assay

IC50 [2] | IC50 [3] | IC50 [4] | Structure (SMILES) | IC50 (A549) | IC50 (MCF7) | IC50 [1]
 |  |  | O=C(Nc1ccccc1)Nc1ccc(-c2nc3c(c(N4CCOCC4)n2)CSCC3)cn1 | 1.27 µM | 46.6 µM | > 50 µM
> 10 µM | > 10 µM | 6.26 µM | O=C(Nc1ccc(Cl)c(C(F)(F)F)c1)N1CCN(c2nc3c(c(N4CCOCC4)n2)CSCC3)CC1 | 3.83 µM | 5.8 µM | 26.7 µM
 |  |  | O=C(Nc1ccc(Cl)c(C(F)(F)F)c1)Nc1ccc(-c2nc3c(c(N4CCOCC4)n2)CS(=O)(=O)CC3)cn1 | > 50 µM | 4.67 µM | 32.2 µM
 |  |  | O=C(Nc1ccc(-c2nc3c(c(N4CCOCC4)n2)CS(=O)(=O)CC3)cn1)NS(=O)(=O)c1ccc(F)cc1F | 22.7 µM | 19.7 µM | > 50 µM
 |  |  | O=C(Nc1ccc(Br)cc1)N1CCN(c2nc3c(c(N4CCOCC4)n2)CS(=O)(=O)CC3)CC1 | 19 µM | 45.6 µM | > 50 µM
 |  |  | O=C(Nc1ccc(-c2nc3c(c(N4CCOCC4)n2)CSCC3)cn1)NS(=O)(=O)c1ccc(F)cc1 | 36.2 µM | > 50 µM | > 50 µM
 |  |  | O=C(Nc1ccc(-c2nc3c(c(N4CCOCC4)n2)CSCC3)cn1)NS(=O)(=O)c1cccs1 | 46.9 µM | > 50 µM | > 50 µM
 |  |  | O=C(Nc1ccc(-c2nc3c(c(N4CCOCC4)n2)CSCC3)cc1)NS(=O)(=O)c1ccc(F)cc1 | > 50 µM | > 50 µM | > 50 µM
 |  |  | Cc1ccc(S(=O)(=O)NC(=O)Nc2ccc(-c3nc4c(c(N5CCOCC5)n3)CS(=O)(=O)CC4)cn2)cc1 | 42.5 µM | > 50 µM | > 50 µM
 |  |  | O=C(Nc1ccc(-c2nc3c(c(N4CCOCC4)n2)CS(=O)(=O)CC3)cn1)NS(=O)(=O)c1ccc(Cl)cc1 | > 50 µM | > 50 µM | > 50 µM
 |  |  | O=C(Nc1ccc(Br)cc1)N1CCN(c2nc3c(c(N4CCOCC4)n2)CSCC3)CC1 | 39.9 µM | 4.68 µM | > 50 µM
 |  |  | O=C(Nc1ccccc1)N1CCN(c2nc3c(c(N4CCOCC4)n2)CS(=O)(=O)CC3)CC1 | > 50 µM | > 50 µM | > 50 µM
 |  |  | O=C(Nc1ccc(-c2nc3c(c(N4CCOCC4)n2)CSCC3)cn1)NS(=O)(=O)c1ccc(Cl)cc1 | > 50 µM | > 50 µM | > 50 µM
 |  |  | O=C(Nc1ccc(-c2nc3c(c(N4CCOCC4)n2)CS(=O)(=O)CC3)cc1)NS(=O)(=O)c1ccc(F)cc1 | > 50 µM | > 50 µM | > 50 µM
> 10 µM | 6.72 µM | 0.94 µM | O=C(Nc1ccc(F)c(Cl)c1)Nc1ccc(-c2nc3c(c(N4CCOCC4)n2)CS(=O)(=O)CC3)cn1 | 0.52 µM | 4.82 µM | 1.41 µM
 |  |  | CNC(=O)c1cc(Oc2ccc(NC(=O)Nc3ccc(Cl)c(C(F)(F)F)c3)cc2)ccn1 [SORAFENIB] |  |  | 8.08 µM
> 10 µM | 4.23 µM | 9.43 µM | O=C(Nc1ccc(Cl)c(C(F)(F)F)c1)N1CCN(c2nc3c(c(N4CCOCC4)n2)CS(=O)(=O)CC3)CC1 | 6.13 µM | 5.94 µM | 28.7 µM
> 10 µM | 0.69 µM | 0.86 µM | O=C(Nc1ccc(F)c(Cl)c1)Nc1ccc(-c2nc3c(c(N4CCOCC4)n2)CSCC3)cn1 | 6.07 µM | 11.5 µM | 20.5 µM
 |  |  | O=C(Nc1ccc(-c2nc3c(c(N4CCOCC4)n2)CSCC3)cc1)NS(=O)(=O)c1ccc(Cl)cc1 | > 50 µM | > 50 µM | > 50 µM
 |  |  | CS(=O)(=O)N1CCN(Cc2cc3nc(-c4cccc5[nH]ncc45)nc(N4CCOCC4)c3s2)CC1 [PICTILISIB] | 1.2 µM |  | 0.8 µM
 |  |  | O=C(Nc1ccccc1)N1CCN(c2nc3c(c(N4CCOCC4)n2)CSCC3)CC1 | > 50 µM | > 50 µM | > 50 µM
 |  |  | O=C(Nc1ccc(-c2nc3c(c(N4CCOCC4)n2)CS(=O)(=O)CC3)cc1)NS(=O)(=O)c1ccc(Cl)cc1 | > 50 µM | > 50 µM | > 50 µM
